# In ChEMBL document CHEMBL4402602, “Discovery of (2R)-N-[3-[2-[(3-Methoxy-1-methyl-pyrazol-4-yl)amino]pyrimidin-4-yl]-1H-indol-7-yl]-2-(4-methylpiperazin-1-yl)propenamide (AZD4205) as a Potent and Selective Janus Kinase 1 Inhibitor” (J Med Chem, 2020):
# Active and inactive are the calls of the source. The rule behind the calls is not given here.
# Key:
# Homo sapiens = organism: Homo sapiens; assay: Selectivity index, ratio of IC50 for inhibition of recombinant human N-terminal GST-tagged JAK2 (831 to 1132 residues) expressed in insect cells using 5FAM-labeled GEEPLYWSFPAKKK-NH2 peptide as substrate after 10 mins in presence of 5 mM ATP by caliper mobility shift assay to IC50 for inhibition of …
# [1] = target: Voltage-gated inwardly rectifying potassium channel KCNH2 (Homo sapiens, UniProt Q12809); assay: Inhibition of human ERG
# [2] = target: T1, Tyrosine-protein kinase JAK1 (Homo sapiens, UniProt P23458); assay: Inhibition of JAK1 in human NCI-H1975 cells assessed as decrease in STAT3 phosphorylation measured after 1 hr by ELISA; type: cell-based
# How it was run: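 Cellular mode-of-action assay in NCI-H1975 cells measuring inhibition of STAT3 phosphorylation. IC50 values are geometric means of at least two independent experiments.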
# [3] = target: T1, Tyrosine-protein kinase JAK1; assay: Inhibition of recombinant human N-terminal GST-tagged JAK1 (866 to 1154 residues) expressed in insect cells using FITC-labeled C6-KKHTDDGYMPMSPGVA-NH peptide as substrate after 10 mins in presence of 5 mM ATP by caliper mobility shift assay
# [4] = target: Tyrosine-protein kinase JAK2 (Homo sapiens, UniProt O60674); assay: Inhibition of recombinant human N-terminal GST-tagged JAK2 (831 to 1132 residues) expressed in insect cells using 5FAM-labeled GEEPLYWSFPAKKK-NH2 peptide as substrate after 10 mins in presence of 5 mM ATP by caliper mobility shift assay
# Mus musculus [5] = assay: In vivo inhibition of EFGR T790M mutant in human NCI-H1975 cells xenografted in NCr nude mouse assessed as reduction of EGFR phosphorylation at Y1173 residue 2.5 mg/kg measured up to 24 hrs relative to control; type: functional
# How it was run: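 Satellite group of subcutaneous NCI-H1975 tumour-bearing female NCr nude mice treated for a single day at a single 2.5 mg/kg dose. pEGFR (Y1173) measured in tumour lysates at time points up to 24 h after dosing, as the EGFR (T790M) inhibition biomarker.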
# [6] = Toxicity in NCr nude mouse xenografted with human NCI-H1975 cells harboring EGFR T790M mutant assessed as effect on body weight at 2.5 mg/kg, po qd administered for 18 days post 10 days of implantation; type: organism-based; details: in vivo
# NCI-H1975 [7] = assay: Antitumor activity against human NCI-H1975 cells harboring EGFR T790M mutant xenografted in NCr nude mouse assessed as tumor growth inhibition at 2.5 mg/kg, po qd administered for 18 days post 10 days of implantation; type: functional, organism-based
# How it was run: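 NCI-H1975 cells implanted subcutaneously in female NCr nude mice. At day 10, mice randomised into groups of 6 to 8 (mean tumour volume 189 mm³, range 152 to 250 mm³). Dosed orally for 18 days, vehicle 20% captisol. Tumour growth followed against vehicle-treated controls.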
# [8] = Half life in Han Wistar rat at 5 mg/kg, iv; type: ADME, organism-based; details: in vivo
# How it was run: (§1)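 Male Han Wistar rats. Oral dose 10 mg/kg in 0.1% HPMC. Intravenous dose 5 mg/kg in 40% DMA/40% PEG/20% saline. AUC, observed clearance, Vdss, half-life and oral bioavailability derived from plasma exposure.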
# [9] = Half life in Beagle dog at 20 mg/kg, po; type: ADME, organism-based, Canis lupus familiaris; details: in vivo
# How it was run: (§2)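 Male beagle dogs. Oral dose 20 mg/kg in 0.1% HPMC, pH 2. Intravenous dose 10 mg/kg in 20% TEG/D5W. AUC, observed clearance, Vdss, half-life and oral bioavailability derived from plasma exposure.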
# [10] = target: Non-receptor tyrosine-protein kinase TYK2 (Homo sapiens, UniProt P29597); assay: Inhibition of TYK2 (unknown origin)
# How it was run: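 JAK family biochemical kinase assay run at 5 mM ATP. IC50 values are geometric means of at least two independent experiments, SEM within 0.2 log units.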
# [11] = Half life in Beagle dog at 10 mg/kg, iv; type: ADME, organism-based, Canis lupus familiaris; details: in vivo
# How it was run: as §2
# [12] = AUC in Beagle dog at 10 mg/kg, iv; type: ADME, organism-based, Canis lupus familiaris; details: in vivo
# How it was run: as §2
# [13] = Volume of distribution at steady state in Beagle dog at 10 mg/kg, iv; type: ADME, organism-based, Canis lupus familiaris; details: in vivo
# How it was run: as §2
# [14] = Octanol-buffer partition coefficient, log D of the compound at pH 7.4 by shake flask method; type: physicochemical
# Mus musculus [15] = assay: In vivo inhibition of JAK1 in human NCI-H1975 cells harboring EGFR T790M mutant xenografted in NCr nude mouse assessed as reduction of STAT3 phosphorylation at Y705 residue at 50 mg/kg measured after 8 hrs relative to control; type: functional; details: NCI-H1975, 8 h
# [16] = Efflux ratio of apparent permeability across basolateral to apical membrane over apical to basolateral membrane in human Caco2 cells; type: ADME, cell-based; details: Caco-2
# How it was run: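 Caco-2 monolayer permeability measured in both directions, apical to basolateral and basolateral to apical. Efflux ratio is the B to A Papp divided by the A to B Papp.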
# Mus musculus [17] = organism: Mus musculus; details: 50 mg/kg
# [18] = Solubility of compound in phosphate buffer at pH 7.4 and 37 degree C; type: physicochemical
# [19] = Toxicity in NCr nude mouse xenografted with human NCI-H1975 cells harboring EGFR T790M mutant assessed as effect on body weight at 50 mg/kg, po bid administered for 18 days post 10 days of implantation in combination with osimertinib at 2.5 mg/kg, po qd; type: organism-based; details: in vivo
# [20] = Half life in Han Wistar rat at 10 mg/kg, po; type: ADME, organism-based; details: in vivo
# How it was run: as §1
# [21] = AUC in Han Wistar rat at 5 mg/kg, iv; type: ADME, organism-based; details: in vivo
# How it was run: as §1
# [22] = Bioavailability in Han Wistar rat at 10 mg/kg, po; details: in vivo
# [23] = Volume of distribution at steady state in Han Wistar rat at 5 mg/kg, iv; type: ADME, organism-based; details: in vivo, read-out: Vdss
# How it was run: as §1
# [24] = Intrinsic clearance in dog hepatocytes assessed per 10^-6 cells; type: ADME, cell-based, Canis lupus familiaris, Hepatocyte
# How it was run: (§3)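 Intrinsic clearance measured in fresh hepatocytes from rat, dog and human. Expressed as µL/min per 10⁶ cells.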
# [25] = target: Vascular endothelial growth factor receptor 3 (Homo sapiens) (UniProt P35916); assay: Inhibition of recombinant human N-terminal GST-tagged FLT4 (800 to end residues) expressed in baculovirus infected Sf21 cells at 1 uM relative to control
# How it was run: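 Single-point screen at 1 µM across a panel of 293 kinases. Percent inhibition recorded for each kinase.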
# [26] = Apparent permeability across apical to basolateral membrane in human Caco2 cells; type: ADME, cell-based; details: Caco-2
# How it was run: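 Caco-2 monolayer permeability measured in both directions, apical to basolateral and basolateral to apical. Papp reported for the A-to-B direction.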
# [27] = Bioavailability in Beagle dog at 20 mg/kg, po; details: in vivo
# [28] = Toxicity in NCr nude mouse xenografted with human NCI-H1975 cells harboring EGFR T790M mutant assessed as effect on body weight at 50 mg/kg, po bid administered for 18 days post 10 days of implantation; type: organism-based; details: in vivo
# How it was run: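 Female NCr nude mice implanted subcutaneously with NCI-H1975 cells. Ten days after implantation, mice were randomized into groups of 6 to 8 (average tumor volume 189 mm³, range 152 to 250 mm³). They were dosed orally, as single agent or combination, at 50 mpk BID for 18 days. Vehicle was 20% captisol, with vehicle-treated controls.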
# [29] = Clearance in Han Wistar rat at 5 mg/kg, iv; type: ADME, organism-based; details: in vivo
# How it was run: as §1
# [30] = Intrinsic clearance in rat hepatocytes assessed per 10^-6 cells; type: ADME, cell-based, Hepatocyte
# How it was run: as §3
# Mus musculus [31] = organism: Mus musculus; details: 50 mg/kg; remark: listed apart in the source
# NCI-H1975 [32] = assay: Antitumor activity against human NCI-H1975 cells harboring EGFR T790M mutant xenografted in NCr nude mouse assessed as tumor growth inhibition at 50 mg/kg, po bid administered for 18 days post 10 days of implantation; type: functional, organism-based
# How it was run: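 NCI-H1975 cells implanted subcutaneously in female NCr nude mice. Ten days later, mice with tumours averaging 189 mm³ (range 152–250) were randomized into groups of 6–8.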
# [33] = Solubility of compound at pH 6.5; type: physicochemical; details: buffer
# [34] = AUC in Beagle dog at 20 mg/kg, po; type: ADME, organism-based, Canis lupus familiaris; details: in vivo
# How it was run: as §2
# [35] = target: Cytochrome P450 (isoform not stated) (Homo sapiens, UniProt P04798+P05177+P05181+P08684+P10632+P10635+P11509+P11712+P13584+P20813+P20815+P20853+P24462+P24903+P33260+P33261+P51589+P78329+P98187+Q02928+Q08477+Q16678+Q16696+Q5TCH4+Q6VVX0+Q7Z449+Q8TAV3+Q96SQ9+Q9HB55); assay: Inhibition of human Cytochrome P450; type: ADME, protein assay
# How it was run: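 Inhibition tested against […] at up to 30 µM. IC50 reported.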
# [36] = AUC in Han Wistar rat at 10 mg/kg, po; type: ADME, organism-based; details: in vivo
# How it was run: as §1
# NCI-H1975 [37] = details: Homo sapiens, 50 mg/kg
# [38] = Intrinsic clearance in human hepatocytes assessed per 10^-6 cells; type: ADME, cell-based, Hepatocyte
# How it was run: as §3
# [39] = Solubility of compound at pH 7.4; type: physicochemical; details: buffer
# Tyrosine-protein kinase JAK2, sequence (O60674 whole entry, the tested form may be a part): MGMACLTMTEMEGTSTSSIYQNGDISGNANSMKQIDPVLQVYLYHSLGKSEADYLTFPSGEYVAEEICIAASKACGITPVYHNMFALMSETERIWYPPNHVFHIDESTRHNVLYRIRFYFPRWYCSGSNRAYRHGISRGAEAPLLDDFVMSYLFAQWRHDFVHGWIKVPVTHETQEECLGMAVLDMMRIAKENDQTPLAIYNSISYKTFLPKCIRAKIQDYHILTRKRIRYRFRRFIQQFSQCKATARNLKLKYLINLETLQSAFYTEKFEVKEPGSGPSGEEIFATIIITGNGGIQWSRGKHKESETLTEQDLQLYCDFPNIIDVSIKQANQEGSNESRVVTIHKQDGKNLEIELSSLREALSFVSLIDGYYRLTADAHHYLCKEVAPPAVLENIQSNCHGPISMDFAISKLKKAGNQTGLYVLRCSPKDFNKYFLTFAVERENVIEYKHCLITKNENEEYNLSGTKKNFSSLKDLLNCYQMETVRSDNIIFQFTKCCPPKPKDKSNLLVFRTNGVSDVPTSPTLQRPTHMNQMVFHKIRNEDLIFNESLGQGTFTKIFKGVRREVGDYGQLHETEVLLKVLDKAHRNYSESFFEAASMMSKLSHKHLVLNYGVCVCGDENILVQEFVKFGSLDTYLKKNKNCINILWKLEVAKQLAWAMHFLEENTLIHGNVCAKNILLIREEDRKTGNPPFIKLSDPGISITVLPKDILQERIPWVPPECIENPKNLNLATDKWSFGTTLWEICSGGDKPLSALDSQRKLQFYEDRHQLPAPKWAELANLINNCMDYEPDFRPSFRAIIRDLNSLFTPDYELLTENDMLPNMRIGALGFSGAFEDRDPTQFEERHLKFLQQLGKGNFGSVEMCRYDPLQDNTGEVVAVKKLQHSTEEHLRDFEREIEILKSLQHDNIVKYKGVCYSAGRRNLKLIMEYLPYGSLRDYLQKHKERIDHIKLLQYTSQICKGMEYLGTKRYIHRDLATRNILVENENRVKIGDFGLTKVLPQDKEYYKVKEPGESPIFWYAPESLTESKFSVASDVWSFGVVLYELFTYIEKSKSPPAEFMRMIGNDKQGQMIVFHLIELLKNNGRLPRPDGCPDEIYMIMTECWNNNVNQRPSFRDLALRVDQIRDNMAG
# T1 sequence (P23458 whole entry): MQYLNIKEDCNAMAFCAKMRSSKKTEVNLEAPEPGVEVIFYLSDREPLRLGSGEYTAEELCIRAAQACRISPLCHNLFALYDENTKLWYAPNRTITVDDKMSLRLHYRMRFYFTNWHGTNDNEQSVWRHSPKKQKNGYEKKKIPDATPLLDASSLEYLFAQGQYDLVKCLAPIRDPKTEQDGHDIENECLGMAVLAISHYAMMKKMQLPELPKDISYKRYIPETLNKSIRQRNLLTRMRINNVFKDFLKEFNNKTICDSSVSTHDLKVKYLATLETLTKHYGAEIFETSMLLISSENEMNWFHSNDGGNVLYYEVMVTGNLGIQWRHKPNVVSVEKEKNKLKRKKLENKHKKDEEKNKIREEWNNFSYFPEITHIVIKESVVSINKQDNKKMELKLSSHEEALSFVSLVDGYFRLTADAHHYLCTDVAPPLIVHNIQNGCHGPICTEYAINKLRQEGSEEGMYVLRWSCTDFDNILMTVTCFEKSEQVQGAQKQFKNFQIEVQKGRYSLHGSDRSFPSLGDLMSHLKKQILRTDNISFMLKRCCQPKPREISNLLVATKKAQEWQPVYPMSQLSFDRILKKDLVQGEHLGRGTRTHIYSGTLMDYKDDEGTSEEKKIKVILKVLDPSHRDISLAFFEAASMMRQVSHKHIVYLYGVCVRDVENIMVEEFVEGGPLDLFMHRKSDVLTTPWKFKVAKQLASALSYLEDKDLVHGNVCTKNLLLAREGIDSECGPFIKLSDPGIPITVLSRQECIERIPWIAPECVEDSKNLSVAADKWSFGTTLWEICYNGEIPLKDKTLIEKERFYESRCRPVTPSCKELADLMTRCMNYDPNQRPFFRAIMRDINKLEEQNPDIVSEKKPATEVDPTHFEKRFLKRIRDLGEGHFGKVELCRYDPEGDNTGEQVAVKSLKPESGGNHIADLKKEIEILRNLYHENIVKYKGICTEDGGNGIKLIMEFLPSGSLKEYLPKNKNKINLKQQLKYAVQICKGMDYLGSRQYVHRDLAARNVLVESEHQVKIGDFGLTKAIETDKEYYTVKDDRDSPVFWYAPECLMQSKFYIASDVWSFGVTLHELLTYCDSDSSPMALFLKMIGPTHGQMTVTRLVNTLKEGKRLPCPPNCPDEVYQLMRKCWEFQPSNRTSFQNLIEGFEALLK
# Voltage-gated inwardly rectifying potassium channel KCNH2, sequence (Q12809 whole entry): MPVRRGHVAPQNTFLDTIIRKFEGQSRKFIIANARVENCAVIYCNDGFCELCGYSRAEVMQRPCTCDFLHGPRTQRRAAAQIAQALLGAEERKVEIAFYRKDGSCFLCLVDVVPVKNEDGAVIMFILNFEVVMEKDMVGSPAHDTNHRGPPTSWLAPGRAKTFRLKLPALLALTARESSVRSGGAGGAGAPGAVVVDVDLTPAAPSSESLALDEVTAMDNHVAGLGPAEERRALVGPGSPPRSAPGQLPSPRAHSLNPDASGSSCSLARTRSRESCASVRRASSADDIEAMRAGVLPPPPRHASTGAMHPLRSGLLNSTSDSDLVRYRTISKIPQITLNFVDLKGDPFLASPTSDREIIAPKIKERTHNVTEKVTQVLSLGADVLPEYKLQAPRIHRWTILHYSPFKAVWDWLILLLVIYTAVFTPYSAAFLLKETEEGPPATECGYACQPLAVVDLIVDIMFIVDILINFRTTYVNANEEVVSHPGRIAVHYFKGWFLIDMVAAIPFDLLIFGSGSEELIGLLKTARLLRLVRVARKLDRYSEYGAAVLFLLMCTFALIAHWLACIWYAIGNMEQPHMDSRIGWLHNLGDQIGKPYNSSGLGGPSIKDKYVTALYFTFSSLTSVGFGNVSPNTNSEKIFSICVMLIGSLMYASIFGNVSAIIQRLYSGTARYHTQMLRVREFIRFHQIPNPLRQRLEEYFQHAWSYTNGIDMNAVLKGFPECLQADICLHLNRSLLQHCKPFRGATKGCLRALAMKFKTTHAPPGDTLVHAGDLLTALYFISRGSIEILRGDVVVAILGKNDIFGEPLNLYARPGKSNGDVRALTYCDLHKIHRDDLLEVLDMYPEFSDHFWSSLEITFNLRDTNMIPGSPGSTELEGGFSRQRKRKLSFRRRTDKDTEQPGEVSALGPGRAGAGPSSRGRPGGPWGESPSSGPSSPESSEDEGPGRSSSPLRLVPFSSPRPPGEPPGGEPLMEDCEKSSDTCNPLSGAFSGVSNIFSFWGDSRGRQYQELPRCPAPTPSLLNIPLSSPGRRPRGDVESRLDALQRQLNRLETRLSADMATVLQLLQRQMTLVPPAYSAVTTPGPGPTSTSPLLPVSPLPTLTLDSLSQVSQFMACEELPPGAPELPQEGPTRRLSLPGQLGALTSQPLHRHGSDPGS
# Non-receptor tyrosine-protein kinase TYK2, sequence (P29597 whole entry): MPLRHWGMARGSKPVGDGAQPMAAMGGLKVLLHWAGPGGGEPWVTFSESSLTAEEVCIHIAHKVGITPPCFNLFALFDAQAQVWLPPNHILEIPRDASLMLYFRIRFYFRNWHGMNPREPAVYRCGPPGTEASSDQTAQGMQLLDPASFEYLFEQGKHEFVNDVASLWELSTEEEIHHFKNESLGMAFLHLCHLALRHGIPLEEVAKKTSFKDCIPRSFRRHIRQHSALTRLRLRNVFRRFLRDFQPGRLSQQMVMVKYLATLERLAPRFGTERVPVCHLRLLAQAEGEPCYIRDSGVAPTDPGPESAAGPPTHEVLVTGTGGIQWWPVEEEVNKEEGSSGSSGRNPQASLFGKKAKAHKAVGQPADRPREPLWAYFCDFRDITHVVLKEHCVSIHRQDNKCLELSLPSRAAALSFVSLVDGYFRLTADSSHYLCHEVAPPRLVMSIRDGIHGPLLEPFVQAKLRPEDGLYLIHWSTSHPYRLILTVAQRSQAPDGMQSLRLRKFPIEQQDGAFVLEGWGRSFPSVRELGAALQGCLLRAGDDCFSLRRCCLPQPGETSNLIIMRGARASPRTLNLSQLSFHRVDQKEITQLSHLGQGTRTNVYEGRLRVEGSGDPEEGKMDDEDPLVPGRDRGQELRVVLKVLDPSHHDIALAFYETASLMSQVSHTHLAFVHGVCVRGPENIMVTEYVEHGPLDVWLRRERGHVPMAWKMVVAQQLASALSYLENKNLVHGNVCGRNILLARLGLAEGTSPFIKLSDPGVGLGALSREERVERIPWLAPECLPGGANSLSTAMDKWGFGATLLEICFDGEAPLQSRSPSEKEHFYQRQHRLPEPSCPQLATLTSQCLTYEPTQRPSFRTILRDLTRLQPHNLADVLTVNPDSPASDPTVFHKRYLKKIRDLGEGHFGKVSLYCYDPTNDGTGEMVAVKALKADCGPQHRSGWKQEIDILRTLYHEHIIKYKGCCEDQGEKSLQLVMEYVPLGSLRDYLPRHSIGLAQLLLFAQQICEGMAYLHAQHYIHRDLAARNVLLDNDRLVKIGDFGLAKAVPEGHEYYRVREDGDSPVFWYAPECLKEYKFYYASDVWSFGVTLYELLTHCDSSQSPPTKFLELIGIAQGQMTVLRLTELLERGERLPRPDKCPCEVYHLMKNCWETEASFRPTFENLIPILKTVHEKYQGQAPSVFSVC
smiles,measurement,setting,value
COc1nn(C)cc1Nc1ncc(Br)c(-c2c[nH]c3c(NC(=O)[C@@H](C)N4CCN(C)CC4)cccc23)n1,Ratio IC50,Homo sapiens,196
same,IC50,[1],15000 nM
same,IC50,[2],94 nM
Cc1cnc(Nc2cnn(C)c2)nc1-c1c[nH]c2ccccc12,Ratio IC50,Homo sapiens,5
same,IC50,[3],70 nM
same,IC50,[4],380 nM
Cc1cnc(NC(=O)C2CC2)nc1-c1c[nH]c2c(NC(=O)CN3CCOCC3)cccc12,Ratio IC50,Homo sapiens,> 12
same,IC50,[3],2400 nM
same,IC50,[4],> 30000 nM
COc1nn(C)cc1Nc1ncc(F)c(-c2c[nH]c3c(NC(=O)[C@@H](C)N4CCN(C)CC4)cccc23)n1,Ratio IC50,Homo sapiens,347
same,IC50,[1],> 33000 nM
same,IC50,[2],120 nM
C=CC(=O)Nc1cc(Nc2nccc(-c3cn(C)c4ccccc34)n2)c(OC)cc1N(C)CCN(C)C [OSIMERTINIB],inhibition (INH),Mus musculus [5],100%
same,Activity,[6],Non-Toxic
same,TGI,NCI-H1975 [7],inactive
Cc1cnc(Nc2cccnc2F)nc1-c1c[nH]c2c(NC(=O)[C@@H](C)N3CCN(C)CC3)cccc12,Ratio IC50,Homo sapiens,> 1110
same,IC50,[1],10000 nM
same,IC50,[2],80 nM
same,IC50,[4],30000 nM
COc1nn(C)cc1Nc1nccc(-c2c[nH]c3c(NC(=O)[C@@H](C)N4CCN(C)CC4)cccc23)n1 [GOLIDOCITINIB],half-life,[8],6 h
same,Ratio IC50,Homo sapiens,> 214
same,half-life,[9],9 h
same,IC50,[10],2800 nM
same,half-life,[11],9 h
same,AUC,[12],3.1 µM·h
same,Vd,[13],6.3 L/kg
same,logD,[14],1.7
same,inhibition in vivo at 50 mg/kg,Mus musculus [15],80%
same,efflux ratio,[16],2.6
same,inhibition,Mus musculus [17],Active
same,IC50,[1],> 100000 nM
same,solubility,[18],605 µM
same,Activity,[19],Non-Toxic
same,half-life,[20],7 h
same,AUC,[21],1.2 µM·h
same,F,[22],100%
same,Vd,[23],8.7 L/kg
same,CLH,[24],2 µL/min
same,inhibition,[25],> 75%
same,Papp A→B,[26],7.51 ×10⁻⁶ cm/s
same,bioavailability,[27],71%
same,Activity,[28],Non-Toxic
same,clearance,[29],20 mL/min/kg
same,CLH,[30],< 1.9 µL/min
same,inhibition,Mus musculus [31],Active
same,IC50,[3],70 nM
same,TGI,NCI-H1975 [32],inactive
same,solubility,[33],> 1000 µM
same,IC50,[2],130 nM
same,AUC,[34],5.3 µM·h
same,IC50,[35],> 30000 nM
same,AUC,[36],1.7 µM·h
same,TGI,NCI-H1975 [37],Active
same,CLH,[38],< 1 µL/min
same,IC50,[4],> 15000 nM
COc1nn(C)cc1Nc1ncc(C)c(-c2c[nH]c3c(NCc4ccc(C)nc4C)cccc23)n1,Ratio IC50,Homo sapiens,140
same,solubility,[39],0.1 µM
same,IC50,[3],4 nM
same,IC50,[4],560 nM
Cc1cnc(NC(=O)C2CC2)nc1-c1c[nH]c2c(NC(=O)[C@@H](C)N3CCN(C)CC3)cccc12,Ratio IC50,Homo sapiens,> 166
same,solubility,[39],> 930 µM
same,IC50,[3],180 nM
same,IC50,[4],> 30000 nM
Cc1cnc(NC(=O)C2CC2)nc1-c1c[nH]c2c(NC(=O)CN3CCN(C)CC3)cccc12,Ratio IC50,Homo sapiens,> 65
same,solubility,[39],230 µM
same,IC50,[3],460 nM
same,IC50,[4],> 30000 nM
